Fewer inactive variants are shown than the library holds.
B1: tRNA (parent)
chain: GUUCCGUUGGCGUAAUGGUAACGCGUCUCCCUCCUAAGGAGAAGACUGCGGGUUCGAGUCCCGUACGGAACG

Variants of: B1
Test: yeast fitness relative to wild type (ratio to wild type); higher = fitter; tRNA-Arg(CCU), competitive growth, 37 C, YPD
Outline: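 Variants of the tRNA-Arg(CCU) gene were chemically synthesised with a 3% per-site mutation rate across 69 sites and placed at the native genomic locus in Saccharomyces cerevisiae. Six parallel replicates of the pooled strains were competed in YPD at 37°C for 24 hours, and gene amplicons from the start and end populations were read by 100-nucleotide paired-end sequencing. Darwinian fitness relative to wild type was derived from changes in genotype frequencies. Genotypes required ≥ 100 starting reads, and estimates < 0.5 were set to 0.5.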
For A14G G68U A70U, the yeast fitness was ≤ 0.5.
With A14G G23A C34A the yeast fitness was ≤ 0.5.
For A14G U28C, the yeast fitness was 0.692.
A14G C55U showed a yeast fitness of 0.553.
In the case of A14G C55A, the yeast fitness is reported as ≤ 0.5.
With A14G G25C C31U the yeast fitness was 0.692.
A14G G63C gave a yeast fitness of 0.78.
For A14U A15G U53G, the yeast fitness was ≤ 0.5.
A14G G39C A70U gave a yeast fitness of 0.717.
In the case of A14G U16G A36U G68C, the yeast fitness is reported as ≤ 0.5.
In the case of A14G G17C C55A, the yeast fitness is reported as ≤ 0.5.
For A14G U26C A37G G67A, the yeast fitness was 0.539.
For A14G G44A C46A G52A C66U, the yeast fitness was ≤ 0.5.
With A14G G38C A57G A70G the yeast fitness was ≤ 0.5.
Work on A14U A15C C24A U26A G50C yielded a yeast fitness of 0.544.
A14G G44A showed a yeast fitness of 0.894.
For A14G G44C, the yeast fitness was 0.928.
In the case of A14G C55U A69U, the yeast fitness is reported as ≤ 0.5.
Work on A14G G68U yielded a yeast fitness of 0.826.
A14G G68C gave a yeast fitness of 0.78.
Work on A14U A15C G39C yielded a yeast fitness of 0.546.
A14G G17A showed a yeast fitness of 0.735.
Variant A14G C49G A57G has a yeast fitness of 0.557.
In the case of A14G G58C A65C, the yeast fitness is reported as 0.593.
In the case of A14G G52C A70U, the yeast fitness is reported as ≤ 0.5.
With A14G G39C C55A A65G the yeast fitness was ≤ 0.5.
In the case of A14U A15G A65G, the yeast fitness is reported as ≤ 0.5.
In the case of A14G U19G C46U A57G A70C, the yeast fitness is reported as ≤ 0.5.
Variant A14G U26C G68A has a yeast fitness of 0.557.
In the case of A14G G18C C24G U28C C30U G48C U53A, the yeast fitness is reported as 0.665.
In the case of A14G G23C C29A, the yeast fitness is reported as ≤ 0.5.
Variant A14G U26C C30U has a yeast fitness of 0.567.
For A14G U53C, the yeast fitness was 0.775.
A14G U53A gave a yeast fitness of 0.63.
In the case of A14G U35G A40G A57G, the yeast fitness is reported as ≤ 0.5.
Work on A14G U28G C29U C49U U54A C55U A70C yielded a yeast fitness of 0.603.
A14G G58A A65U showed a yeast fitness of 0.782.
A14G U32C showed a yeast fitness of 0.931.
For A14G G50C C66U, the yeast fitness was ≤ 0.5.
A14G G48C G50A showed a yeast fitness of 0.546.
With A14G G18C G52C C55A the yeast fitness was ≤ 0.5.
In the case of A14G U16G C29G G58A, the yeast fitness is reported as ≤ 0.5.
With A14G G56A G67C the yeast fitness was ≤ 0.5.
For A14G U19C A21U G68U, the yeast fitness was ≤ 0.5.
For A14G G17C G39A, the yeast fitness was ≤ 0.5.
For A14U A15C C31A, the yeast fitness was ≤ 0.5.
In the case of A14G C62U G68C, the yeast fitness is reported as ≤ 0.5.
Work on A14G U59C yielded a yeast fitness of 0.923.
A14G U59G gave a yeast fitness of 0.774.
For A14G G25A C30A A42C, the yeast fitness was ≤ 0.5.
For A14G U32C A42C A57U C61G, the yeast fitness was ≤ 0.5.
For A14G C49U U54C, the yeast fitness was ≤ 0.5.
For A14G G17C G58C, the yeast fitness was ≤ 0.5.
With A14G U19G G48C U54G A65C the yeast fitness was ≤ 0.5.
Variant A14G G17A A37G has a yeast fitness of 0.536.
Work on A14G G18A C30U yielded a yeast fitness of 0.809.
Variant A14G C49U has a yeast fitness of 0.908.
With A14G G17C C24U A69U the yeast fitness was ≤ 0.5.
For A14G G23A C29G G68C, the yeast fitness was ≤ 0.5.
A14G G39C showed a yeast fitness of 0.678.
With A14G U47C G68A the yeast fitness was ≤ 0.5.
A14G C62A showed a yeast fitness of 0.533.
Variant A14G G23A G38C C46U has a yeast fitness of 0.621.
In the case of A14G G18C C29G C34U A45C, the yeast fitness is reported as ≤ 0.5.
With A14G U19C U59A the yeast fitness was ≤ 0.5.
For A14G U35C, the yeast fitness was 0.635.
Variant A14G U35A has a yeast fitness of 0.561.
With A14G G23A the yeast fitness was 0.559.
In the case of A14G G23C, the yeast fitness is reported as 0.692.
For A14G U35A A42U C46G G56A, the yeast fitness was 0.524.
For A14G G52A G56C A65G, the yeast fitness was ≤ 0.5.
In the case of A14G U26G G52C C60A, the yeast fitness is reported as 0.616.
With A14G U16A C24G A45G C62A A69C the yeast fitness was ≤ 0.5.
Work on A14G U19A yielded a yeast fitness of 0.809.
With A14G U19G the yeast fitness was 0.856.
A14G G25A showed a yeast fitness of 0.856.
With A14G G25C the yeast fitness was 0.976.
Work on A14G C49U U64A yielded a yeast fitness of 0.537.
In the case of A14G G23A C27G, the yeast fitness is reported as ≤ 0.5.
Variant A14G G48C C62U has a yeast fitness of 0.654.
In the case of A14G U19C C31G A37U A65U, the yeast fitness is reported as ≤ 0.5.
In the case of A14G C62G G68A, the yeast fitness is reported as ≤ 0.5.
For A14G G18C G50C, the yeast fitness was ≤ 0.5.
With A14U A20C C22U C24U C49G U53A G56C the yeast fitness was 0.547.
A14G G25A U32A gave a yeast fitness of 0.56.
For A14G G18A U26A, the yeast fitness was ≤ 0.5.
For A14G G17A A37U C62G, the yeast fitness was ≤ 0.5.
For A14G G48A G68A, the yeast fitness was ≤ 0.5.
For A14U A15U C27A C29G G44C C66A A70G, the yeast fitness was ≤ 0.5.
With A14U A15G A45C G50A C62U the yeast fitness was 0.526.
With A14G U35G G52C the yeast fitness was ≤ 0.5.
For A14G G18C, the yeast fitness was 0.559.
With A14G G17A C34U C55G the yeast fitness was ≤ 0.5.
Work on A14G G48C U64C yielded a yeast fitness of 0.715.
A14G G48C U64G showed a yeast fitness of 0.503.
For A14G U32A C62U, the yeast fitness was ≤ 0.5.
With A14G G48A C61A G68U the yeast fitness was ≤ 0.5.
With A14G U54G A70C the yeast fitness was ≤ 0.5.
For A14G U26C A37G, the yeast fitness was ≤ 0.5.
For A14G U47G C62U, the yeast fitness was ≤ 0.5.
With A14G G23A A40U A42C G58C the yeast fitness was ≤ 0.5.
In the case of A14G G38C A65C, the yeast fitness is reported as ≤ 0.5.
Work on A14G U16A C33A C55U yielded a yeast fitness of 0.67.
In the case of A14G U47A A69C, the yeast fitness is reported as ≤ 0.5.
With A14G G25A A40U C49U C60A G63A the yeast fitness was ≤ 0.5.
For A14G G44A G67C, the yeast fitness was ≤ 0.5.
With A14U A20C C24U the yeast fitness was ≤ 0.5.
A14U A20C C24A gave a yeast fitness of 0.554.
For A14G G25A A69U, the yeast fitness was 0.77.
For A14G G39C U47C, the yeast fitness was ≤ 0.5.
In the case of A14U A15G C49G, the yeast fitness is reported as ≤ 0.5.
In the case of A14G C61A A69C, the yeast fitness is reported as ≤ 0.5.
With A14U A15C C31G A43U A70G the yeast fitness was 0.556.
For A14G G25C G51C C60U G67A, the yeast fitness was ≤ 0.5.
With A14G G50C A69U the yeast fitness was ≤ 0.5.
In the case of A14G G17C C24U C49U A69U, the yeast fitness is reported as ≤ 0.5.
For A14G U28C C61U, the yeast fitness was 0.577.
In the case of A14G U26G A43C C46A, the yeast fitness is reported as ≤ 0.5.
For A14G C49G C66U, the yeast fitness was 0.526.
With A14G G67C the yeast fitness was 0.763.
Work on A14G G41A U47A yielded a yeast fitness of 0.591.
In the case of A14G C66G, the yeast fitness is reported as 0.761.
In the case of A14G U19C U35C A40G, the yeast fitness is reported as ≤ 0.5.
With A14G U32C A42G U59C the yeast fitness was ≤ 0.5.
Work on A14G C61U A70U yielded a yeast fitness of 0.835.
For A14U A15G C34G C61U, the yeast fitness was ≤ 0.5.
For A14G U16G C24G U26C U47G G50C, the yeast fitness was 0.515.
Work on A14G G48A yielded a yeast fitness of 0.868.
Variant A14G G44A A57U has a yeast fitness of 0.576.
With A14G G18C C31A A69U the yeast fitness was ≤ 0.5.
With A14U A15G A43C G52A G56A C62G A65G the yeast fitness was 0.607.
In the case of A14G U19A C34U, the yeast fitness is reported as ≤ 0.5.
In the case of A14G U26C U28A A65U, the yeast fitness is reported as ≤ 0.5.
For A14G G56A, the yeast fitness was 0.805.
Work on A14G G41A yielded a yeast fitness of 0.981.
Work on A14G C60G yielded a yeast fitness of 0.507.
Work on A14G C60A yielded a yeast fitness of 0.523.
In the case of A14G G18C C29G G56C, the yeast fitness is reported as ≤ 0.5.
In the case of A14G U47C, the yeast fitness is reported as 0.871.
Work on A14G U47G yielded a yeast fitness of 0.516.
For A14G U47A, the yeast fitness was 0.776.
With A14U A15G A21C the yeast fitness was 0.536.
In the case of A14G U28C G68A, the yeast fitness is reported as ≤ 0.5.
For A14U A15C C31G G50A, the yeast fitness was 0.665.
For A14G G23C C27A G51A, the yeast fitness was ≤ 0.5.
In the case of A14G U35C C62G A65G, the yeast fitness is reported as 0.635.
For A14G G18A U32A G44A A65C, the yeast fitness was ≤ 0.5.
For A14U A15U C49A G51C U59A, the yeast fitness was ≤ 0.5.
For A14U A15C G25C, the yeast fitness was ≤ 0.5.
With A14G U26G U54G A69U the yeast fitness was ≤ 0.5.
In the case of A14G G23C C27A, the yeast fitness is reported as ≤ 0.5.
In the case of A14G G17A A37U A43U C62G, the yeast fitness is reported as ≤ 0.5.
In the case of A14G G23A U35C A37C, the yeast fitness is reported as 0.5.
For A14G G18A U26A A70C, the yeast fitness was ≤ 0.5.
For A14G U19C A20U, the yeast fitness was 0.773.
Variant A14G U16G has a yeast fitness of 0.742.
Work on A14G U16C yielded a yeast fitness of 0.897.
Variant A14G U26C has a yeast fitness of 0.879.
A14G G58C showed a yeast fitness of 0.989.
For A14G U28C A40U, the yeast fitness was 0.691.
With A14G G18C A21U C29G C66U the yeast fitness was ≤ 0.5.
For A14G G25A C46G A57C, the yeast fitness was ≤ 0.5.
With A14G G50A the yeast fitness was 0.907.
Work on A14G G25A C30A G52C yielded a yeast fitness of 0.548.
For A14G G39C G68A A70U, the yeast fitness was ≤ 0.5.
For A14G G18A A21U U26C G48A, the yeast fitness was ≤ 0.5.
In the case of A14G G38A A43G, the yeast fitness is reported as ≤ 0.5.

Reference: the RNAGym collection of RNA variant scans (doi:10.1126/science.aae0568)
